Measured values pooled from the literature.
Each line is one published result; the experiments were not run side by side.
Target: Tyrosine-protein kinase Srms (SRMS, Homo sapiens, UniProt Q9H3Y6)

Structure (SMILES)	effect on	action	technique	tested at	quantity	value
FC(F)(F)c1ccc2c(c1)nc(-c1cccnc1)n2C1CC1	cell-free assay		competition with immobilised ligand	1 µM	remaining binding	95%
N#CCCc1ccc2c(c1)-c1[nH]c3ccc([N+](=O)[O-])cc3c1CC(=O)N2	cell-free assay			0.5 µM	remaining signal	78.6%
CC(C)(O)[C@H]1CC[C@H](Nc2ccc3ncc(-c4cccc(C(F)(F)F)c4)n3n2)CC1	enzyme activity	inhibitor		1 µM	remaining activity	96.5%
C[S+]([O-])c1ccc(-c2nc(-c3ccncc3)c(-c3ccc(F)cc3)[nH]2)cc1 (stereo not shown)	cell-free assay			0.5 µM	remaining signal	102%
Cc1sc(C(=O)NC2COC2)cc1-n1cc(NC(=O)Nc2c(F)cccc2Cl)cn1	enzyme activity	inhibitor		10 µM	remaining activity	104%
C[C@H](c1ccnc(Nc2nc3ccc(-c4cc(N(C)C)ncn4)cc3[nH]2)c1)N1CCN(C(=O)CC(F)(F)F)CC1	cell-free assay		competition with immobilised ligand	0.1 µM	remaining binding	97%
Cc1ccc(C(=O)NCc2ccsc2)cc1C#Cc1cn(C(C)C)c2ncnc(N)c12	enzyme activity	inhibitor		1 µM	activity vs control	31%
CN1CC(Oc2cnc(C#N)cc2-c2ccn3nc(NC(=O)C4CC4)cc3c2)C1	enzyme activity	inhibitor		1 µM	inhibition	4%
Cc1ccc(C(=O)Nc2ccc(CN3CCN(C)CC3)c(C(F)(F)F)c2)cc1C#Cc1cnc2cccnn12	enzyme activity	inhibitor		23.5 nM	remaining activity	40%
CNC(=O)c1cc2c(Oc3ccc(NC(=O)C4(C(=O)Nc5ccc(F)cc5)CC4)cc3)ccnc2cc1OC	enzyme activity	inhibitor	radiometric	1 µM	inhibition	97%
CC(C)(C)c1nc2c(s1)c1nc(N)ncc1c1ccc(NS(=O)(=O)c3c(F)cccc3F)c(F)c12	enzyme activity	inhibitor	radiometric	1 µM	remaining activity	70%
Cc1cc(-n2nc(Cc3cc(F)cc(C(F)(F)F)c3)nc2C)ccc1C(N)=O	cell-free assay		competition with immobilised ligand	1 µM	remaining binding	98%
COc1cc2ncnc(Nc3ccc(Oc4ccccc4)c(C)c3C)c2cc1OC	enzyme activity	inhibitor		1 µM	inhibition	24%
